Compounds with a hit are over-represented: about 2.7% of the library has one in this group of screens.
NR1D1 modulator: modulators of Rev-erb alpha DNA binding, primary screen, biochemical, FITC-DNA, fluorescence polarization, uHTS; Nuclear receptor subfamily 1 group D member 1 (Homo sapiens), P20393; activity, % at 10 µM; 370,000 compounds, 0.79% hits; Rev-erbα–FITC-DNA binding, 90 min;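 active = activity above about 14%, limit read from the data; passing the limit was not always enough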;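 also: 0% = DMSO wells with 35 nM protein and 100% = DMSO wells with 750 nM protein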
MC4R barr agon: MC4R agonists recruiting beta-arrestin, primary screen, cell-based, luminescence, agonist arm of biased-ligand search. U2OS MC4R beta-arrestin complementation; percent of melanotan II response, DMSO zero. AID 540308, 2011. activation, % at 8.9 µM. 360,000 compounds, 0.98% hits. Melanocortin receptor 4 (Homo sapiens), P32245;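 active = activation above a per-plate cutoff, the mean activation of sample wells on that plate plus 3 SD, cut at about 8% in these data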
Target sequence (P32245 whole entry, looked up): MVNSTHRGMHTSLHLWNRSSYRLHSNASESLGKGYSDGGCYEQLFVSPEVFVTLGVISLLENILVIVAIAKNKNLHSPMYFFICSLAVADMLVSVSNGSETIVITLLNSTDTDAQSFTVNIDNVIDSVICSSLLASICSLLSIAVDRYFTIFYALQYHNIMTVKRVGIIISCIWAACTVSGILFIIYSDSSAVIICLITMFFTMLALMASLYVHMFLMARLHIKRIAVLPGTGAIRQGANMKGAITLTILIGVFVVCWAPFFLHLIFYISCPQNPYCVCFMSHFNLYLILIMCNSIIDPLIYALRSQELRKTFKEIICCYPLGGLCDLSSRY
NR2E3 ag-1: NR2E3 agonists in two-hybrid cells, primary screen, cell-based, luminescence, CHO-S, Gal4-NCOR/VP16-NR2E3; Photoreceptor-specific nuclear receptor (Homo sapiens), Q9Y5X4; luciferase; inhibition of corepressor binding, % at 3.98 µM; 360,000 compounds, 0.35% hits; AID 602229, 2012;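 active = inhibition above the mean of all tested compounds plus 3 SD, cut at about 70% in these data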;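 also: 0% = DMSO with NR2E3 transfected cells and 100% = cells lacking NR2E3 construct; higher means lower luciferase signal from less NR2E3 corepressor binding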
PG9 binder: binders of HIV-1 gp120 antibody PG9, primary screen, biochemical, TR-FRET | 360,000 compounds, 0.43% hits | TR-FRET gp120-PG9 antibody binding | HIV-1 gp120 / PG9 antibody interaction | inhibition, % at 6.7 µM | AID 624416, 2012; in the data active = inhibition above about 8.5%
NR2E3 ag-2: inhibitors of NR2E3-RetCOR corepressor binding, primary screen, NR2E3 agonist project, biochemical, TR-FRET, GST-NR2E3, biotin-RetCOR. Photoreceptor-specific nuclear receptor (Homo sapiens), Q9Y5X4. 1536-well. inhibition of corepressor binding, % at 4.78 µM. 320,000 compounds, 0.12% hits. AID 2300, 2010;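 active = percent inhibition above the cutoff of mean plus 3 SD of all tested compounds, set per screening campaign, cut at about 20% in these data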;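 also: 0% = DMSO wells and 100% = biotin wells as full block of FRET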
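System: GST-NR2E3 and biotin-RetCOR proteins; probe or stimulus: 7 nM biotin-RetCOR; doses: compound at 4.8 µM, single dose; schedule: Compound–protein incubation for 5 h at 4 °C; detection: time-resolved FRET; read-out: percent inhibition; controls: biotin wells as high control, 0.6% DMSO wells as low control; format: 1536-well plates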
MC4R antag cAMP: MC4R antagonists of cAMP signaling, primary screen, cell-based, TR-FRET, antagonist arm of biased-ligand search | Melanocortin receptor 4 (Homo sapiens), P32245 | MC4R-expressing cells, MTII-stimulated cAMP, LANCE TR-FRET | inhibition, % at 6.5 µM | 360,000 compounds, 0.48% hits;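 active = inhibition above its plate's cutoff, the mean of tested wells on that plate plus 3 SD, cut at about 29% in these data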;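 also: 0% = Melanotan II alone and 100% = Melanotan II plus saturating MCL0020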
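material = U2OS cells stably expressing human melanocortin 4 receptor (MC4R) | also added = Melanotan II challenge | dosing = single nominal compound dose of 6.5 µM | detection = TR-FRET with Eu-cAMP and labeled anti-cAMP, 671 nm | replication = singlicate | timing = compound 30 min, challenge 1 h, detection 1 h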
Rev-erbA confirm: modulators of Rev-erb alpha DNA binding, confirmation, biochemical, FITC-DNA, fluorescence polarization, single point; shares compounds with NR1D1 modulator; 90 min; activation, % at 25 µM; 3,000 compounds, 61% hits; AID 1259319, 2017;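 active = activation at or above a set limit, or at least 3 SD above the negative control mean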;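 also: 0% = 35 nM protein with DMSO and 100% = 750 nM protein high control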
RORg counter: modulation of RORgamma DNA binding, dose response, counter-screen for Rev-erb alpha modulator project, biochemical, fluorescence polarization, FITC-DNA; shares compounds with NR1D1 modulator; purified RORgamma protein-FITC-DNA binding; IC50, µM; 910 compounds, 8% hits; AID 1259320, 2017;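 active = Compounds whose fitted half-maximal concentration for disrupting protein-DNA binding is below 10 micromolar; the record names Rev-erb in its text, so the target is in doubt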
Numbers without * were called inactive; i = inactive; / = not tested or not shown.

SMILES | NR1D1 modulator | MC4R barr agon | NR2E3 ag-1 | PG9 binder | NR2E3 ag-2 | MC4R antag cAMP | Rev-erbA confirm | RORg counter
Cc1cc2c(s1)c1cnn(Cc3ccccc3F)c(=O)c1n2C | 33* | -1 | -17 | 0 | 6 | -5 | 18* | /
COc1cc(C(C)=O)ccc1OCC(=O)NC(=O)Nc1ccc(C)cc1C | 28* | 1 | -12 | 0 | / | 8 | -6 | /
COc1cc(NS(=O)(=O)c2ccc(NC(=O)c3ccc(S(=O)(=O)N4CCCC4)cc3)cc2)ncn1 | -2 | / | / | 1 | -2 | / | / | /
O=c1c(=O)n2c(nn1Cc1ccc(F)cc1)sc1ccccc12 | 33* | -1 | -22 | 1 | -3 | 6 | 20* | /
CN1C(=O)c2cc(NS(=O)(=O)c3ccc(F)cc3)ccc2OC[C@H]2O[C@@H](CC(=O)NCC(F)(F)F)CC[C@@H]21 | 130* | / | / | / | / | / | 79* | 7.2*
O=C(COc1ccc(F)cc1)NCCN1CCCC1 | -1 | 3 | 4 | -1 | -1 | -12 | / | /
O=C(C1CC1)N1CCc2cc(S(=O)(=O)NCCCN3CCCCC3)ccc21 | 8 | -4 | -5 | -2 | -3 | 8 | / | /
O=S(=O)(c1cccnc1)N1CCCC(Nc2ccc(F)c(F)c2)C1 (centres undefined) | 7 | -1 | 3 | 2 | / | 4 | / | /
CCC(C)(C)NC(=O)CN(Cc1ccc2c(c1)OCO2)C(=O)CCC(=O)Nc1ccccn1 | 27* | 0 | -25 | 0 | 4 | 4 | 5 | /
CCOC(=O)c1sc(NC(=O)CSc2nc(C)cc(C)n2)c(C#N)c1C | 0 | 0 | 19 | 1 | -2 | 5 | / | /
Cc1cc(=O)n2c(sc3ccccc32)c1C#N | 39* | -1 | -4 | -3 | -3 | -2 | 21* | /
O=C(N=C1SC2CS(=O)(=O)CC2N1c1cccc(F)c1)C1CC1 (centres undefined) | -1 | -1 | -20 | -2 | -3 | 5 | / | /
COc1cccc(NC(=O)Nc2ccccc2Br)c1 | 3 | -1 | -57 | 0 | 7 | -4 | / | /
CCOC(=O)C1CCCN(C(=O)c2ccc(OC)c([N+](=O)[O-])c2)C1 (centres undefined) | -1 | 1 | 12 | -1 | 0 | 8 | / | /
COc1ccc(NC(=O)CC2C(=O)N(c3cccc(OC)c3)C(=O)N2Cc2ccco2)cc1 (centres undefined) | -1 | -1 | -22 | 0 | -3 | 0 | / | /
C=C1C[C@@]23CCC4[C@@](C)(CCC[C@@]4(C)C(=O)O)C2CC[C@]1(O)C3 (some centres undefined) | 13* | 0 | 1 | 0 | 0 | -1 | 4 | /
Cc1cccc(C)c1NC(=O)CSc1ncnc2[nH]ncc12 | 23* | -1 | -5 | 1 | / | 4 | 18* | /
COc1cc(-c2noc(C3CCCN(C(=O)c4ccccc4)C3)n2)cc(OC)c1OC (centres undefined) | -1 | 0 | 3 | 2 | 1 | 20 | / | /
COC(=O)N/N=C/c1ccccc1OCCOc1ccc(OC)cc1 | 1 | -1 | -27 | -4 | 3 | -2 | / | /
COc1ccc(C2Nc3ccc(Br)cc3C(c3ccccc3)N2CC(=O)O)cc1 (centres undefined) | 18* | -3 | -30 | 0 | 1 | 0 | 11 | /

Compound activity as filed in PubChem.
